In ChEMBL document CHEMBL1177688, “Synthesis of novel pyrazolic analogues of chalcones and their 3-aryl-4-(3-aryl-4,5-dihydro-1H-pyrazol-5-yl)-1-phenyl-1H-pyrazole derivatives as potential antitumor agents” (2010):

Experiments:
Format in all cases: functional
HCT-116 = experiment: Antiproliferative activity against human HCT116 cells after 48 hrs by SRB assay; conditions: HCT-116, 48 h
Procedure, shortened: (§1)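 NCI 60-cell human tumour line panel. Continuous 48 h drug exposure at five concentrations (100, 10, 1.0, 0.1, 0.01 µM). Cell growth estimated by sulforhodamine B protein staining. GI50 = concentration giving 50% reduction in net protein increase versus control cells over the incubation. LC50 = molar concentration killing 50% of cells.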

HL-60 = experiment: Antiproliferative activity against human HL-60(TB) cells after 48 hrs by SRB assay; conditions: HL-60, 48 h
Procedure, shortened: (§2)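 NCI 60-cell-line human tumour panel, secondary five-dose screen. Compounds tested at 100, 10, 1.0, 0.1 and 0.01 µM with 48 h continuous exposure. Cell growth was estimated by sulforhodamine B protein staining. GI50 is the concentration giving a 50% reduction in net protein increase relative to untreated control cells over the incubation. TGI and LC50 were also derived.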

SF-268 = experiment: Antiproliferative activity against human SF268 cells after 48 hrs by SRB assay; conditions: SF-268, 48 h; procedure, shortened: as §2
U-251 = experiment: Antiproliferative activity against human U251 cells after 48 hrs by SRB assay; conditions: U-251, 48 h; procedure, shortened: as §1
K562 = experiment: Antiproliferative activity against human K562 cells after 48 hrs by SRB assay; conditions: K562, 48 h; procedure, shortened: as §2
OVCAR-8 = experiment: Antiproliferative activity against human OVCAR8 cells after 48 hrs by SRB assay; conditions: OVCAR-8, 48 h; for CC50: read-out: LC50 (the source's name); procedure, shortened: as §2
786-0 = experiment: Antiproliferative activity against human 786-0 cells after 48 hrs by SRB assay; conditions: 786-0, 48 h; procedure, shortened: as §2
OVCAR-3 = experiment: Antiproliferative activity against human OVCAR-3 cells after 48 hrs by SRB assay; conditions: OVCAR-3, 48 h; procedure, shortened: as §2
CCRF-CEM = experiment: Antiproliferative activity against human CCRF-CEM cells after 48 hrs by SRB assay; conditions: read-out: LC50 (the source's name); procedure, shortened: as §2
COLO 205 = experiment: Antiproliferative activity against human COLO205 cells after 48 hrs by SRB assay; conditions: COLO 205, 48 h; procedure, shortened: as §1
MOLT-4 = experiment: Antiproliferative activity against human MOLT4 cells after 48 hrs by SRB assay; conditions: MOLT-4, 48 h; procedure, shortened: as §2
UO-31 = experiment: Antiproliferative activity against human UO31 cells after 48 hrs by SRB assay; conditions: UO-31, 48 h; for CC50: read-out: LC50 (the source's name); procedure, shortened: as §2
HOP-62 = experiment: Antiproliferative activity against human HOP62 cells after 48 hrs by SRB assay; conditions: HOP-62, 48 h; procedure, shortened: as §2
HCT-15 = experiment: Antiproliferative activity against human HCT15 cells after 48 hrs by SRB assay; conditions: HCT-15, 48 h; for CC50: read-out: LC50 (the source's name); procedure, shortened: as §2
SNB-75 = experiment: Antiproliferative activity against human SNB75 cells after 48 hrs by SRB assay; conditions: SNB-75, 48 h; procedure, shortened: as §2
NCI-H522 = experiment: Antiproliferative activity against human NCI-H522 cells after 48 hrs by SRB assay; conditions: NCI-H522, 48 h; procedure, shortened: as §2
SN12C = experiment: Antiproliferative activity against human SN12C cells after 48 hrs by SRB assay; conditions: read-out: LC50 (the source's name); procedure, shortened: as §2
BT-549 = experiment: Antiproliferative activity against human BT549 cells after 48 hrs by SRB assay; conditions: BT-549, 48 h; for CC50: read-out: LC50 (the source's name); procedure, shortened: as §2
SW-620 = experiment: Antiproliferative activity against human SW620 cells after 48 hrs by SRB assay; conditions: SW-620, 48 h; procedure, shortened: as §2
PC-3 = experiment: Antiproliferative activity against human PC3 cells after 48 hrs by SRB assay; conditions: PC-3, 48 h; procedure, shortened: as §2
OVCAR-4 = experiment: Antiproliferative activity against human OVCAR4 cells after 48 hrs by SRB assay; conditions: OVCAR-4, 48 h, read-out: LC50 (the source's name); procedure, shortened: as §2
Hs-578T = experiment: Antiproliferative activity against human Hs 578T cells after 48 hrs by SRB assay; conditions: read-out: LC50 (the source's name); procedure, shortened: as §2
[1] = read-out: LC50 (the source's name)

O=C(/C=C/c1cn(-c2ccccc2)nc1-c1ccc([N+](=O)[O-])cc1)c1ccc(Cl)cc1
GI50 (HCT-116): 2750 nM | CC50 (HCT-116; [1]): > 100 µM | GI50 (HL-60): > 100 µM | CC50 (HL-60; [1]): > 100 µM | GI50 (SF-268): 3.12 µM | LC50 (SF-268): > 100 µM | GI50 (U-251): 2090 nM | CC50 (U-251; [1]): > 100 µM | GI50 (K562): 90 nM | CC50 (K562; [1]): > 100 µM | GI50 (OVCAR-8): 6.32 µM | CC50 (OVCAR-8): > 100 µM | GI50 (786-0): 3.94 µM | CC50 (786-0; [1]): > 100 µM | GI50 (OVCAR-3): 1960 nM | CC50 (OVCAR-3; [1]): > 100 µM | CC50 (CCRF-CEM): > 100 µM | GI50 (COLO 205): 2090 nM | GI50 (MOLT-4): 870 nM | CC50 (MOLT-4; [1]): > 100 µM | GI50 (UO-31): 100 nM | CC50 (UO-31): > 100 µM | GI50 (HOP-62): 26 µM | CC50 (HOP-62; [1]): > 100 µM | CC50 (HCT-15): > 100 µM | GI50 (SNB-75): 1550 nM | LC50 (50% lethal concentration) (SNB-75): 24 µM | GI50 (NCI-H522): 6.41 µM | LC50 (concentration killing 50% of tumour cells) (NCI-H522): > 100 µM | CC50 (SN12C): > 100 µM | GI50 (BT-549): 2250 nM | CC50 (BT-549): > 100 µM

COc1ccc(C2=NN(C(C)=O)C(c3cn(-c4ccccc4)nc3-c3ccc(Cl)cc3)C2)cc1 (stereo not drawn)
GI50 (HCT-116): 1940 nM | GI50 (SF-268): 4.55 µM | LC50 (SF-268): > 100 µM | GI50 (U-251): 1710 nM | CC50 (OVCAR-8): > 100 µM | GI50 (COLO 205): 2160 nM | CC50 (UO-31): > 100 µM | GI50 (SW-620): 3.48 µM | CC50 (SW-620; [1]): > 100 µM | GI50 (HCT-15): 3.09 µM | CC50 (HCT-15): > 100 µM | GI50 (SNB-75): 2760 nM | LC50 (50% lethal concentration) (SNB-75): > 100 µM | GI50 (PC-3): 2350 nM | CC50 (PC-3; [1]): > 100 µM | CC50 (OVCAR-4): > 100 µM | CC50 (Hs-578T): > 100 µM | GI50 (NCI-H522): 2.2 µM | LC50 (concentration killing 50% of tumour cells) (NCI-H522): > 100 µM | CC50 (SN12C): > 100 µM | CC50 (BT-549): > 100 µM
